For orientation: LC50 means the concentration that kills 50% of the test population. A high value points to lower toxicity.

≈ marks a conversion by molar mass, not a printed value.

The source of these data is ChEMBL document CHEMBL1158046, “Photoactivated insecticidal thiophene derivatives from Xanthopappus subacaulis” (2006).

For test [1], the system named is Aedes albopictus. The test is described as follows: Insecticidal activity against Asian tiger mosquito fourth-instar larvae after 24 hrs in dark. It is filed as functional. In outline:
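Aedes albopictus fourth-instar larvae from a laboratory colony; samples dissolved and serially diluted in acetone, 0.4 mL added to 20 mL dechlorinated water with 30 larvae; held in the dark throughout the trial; mortality read at 24 h, three replications per concentration; LC50 (concentration causing 50% mortality) determined.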

For test [2], the system named is Aedes albopictus. The test is described as follows: Insecticidal activity against Asian tiger mosquito fourth-instar larvae irradiated with 2074 uW/cm'2 UV light for 1.5 hrs. The class given is functional. The following applies: light or radiation study. In short, it runs like this:
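Aedes albopictus fourth-instar larvae from a laboratory colony; acetone-diluted samples (0.4 mL) added to 20 mL dechlorinated water with 30 larvae; 3 h dark incubation, then 1.5 h UV irradiation (300-400 nm, max 365 nm), then 24 h in darkness; mortality from three replications per concentration; LC50 (concentration causing 50% mortality) determined.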

As for `C/C=C/C#CC#Cc1ccc(CO)s1`, the results for the LC50 in the test with Aedes albopictus [1] and in the test with Aedes albopictus [2] were above 10 µg/mL and 0.3 µg/mL (≈ 1.48 µM), respectively.
Regarding `C/C=C/C#CC#Cc1ccc(C(O)CO)s1` (racemic), the figures for the LC50 in the test with Aedes albopictus [1] and in the test on Aedes albopictus [2] were above 10 µg/mL and 4.2 µg/mL (≈ 18.1 µM), respectively.
As to `C/C=C/C#CC#Cc1ccc(C(COC(C)=O)OC(C)=O)s1` (racemic), the figures for the LC50 with Aedes albopictus [1] and with Aedes albopictus [2] were above 10 µg/mL and 0.66 µg/mL (≈ 2.09 µM), respectively.
In the same order, the values of `C/C=C/C#CC#Cc1ccc(C(O)CCl)s1` (racemic) [XANTHOPAPPIN B] are 5.1 µg/mL (≈ 20.3 µM) and 0.53 µg/mL (≈ 2.11 µM).
As to `C/C=C/C#CC#Cc1ccc(C(=O)C(O)(CC(C)=O)c2ccc(C#CC#C/C=C/C)s2)s1` (racemic) [XANTHOPAPPIN C], the figures for the LC50 in the test with Aedes albopictus [1] and with Aedes albopictus [2] were above 10 µg/mL and 0.95 µg/mL (≈ 2.08 µM), respectively.
`C/C=C/C#CC#Cc1cccs1` [XANTHOPAPPIN A]: the LC50 is above 10 µg/mL with Aedes albopictus [1] and 0.71 µg/mL (≈ 4.12 µM) in the test on Aedes albopictus [2].
